Assay outcomes (PubChem BioAssay)
MrgX1 antag: blocks BAM8-22 activation of human MrgX1 receptor; AID 588676; MRGX1-HEK293 calcium flux, Fluo-4, BAM8-22 antagonism; stronger effect = lower value; actives 1.3% (n = 310,000); Q96LB2; B-score at 10 µM;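 active = calcium-response B-score plate-corrected more than 3 library SD below zero, starting fluorescence within 5 deviations, no agonist response on first addition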;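 note: peak minus trough fluorescence over baseline after final BAM8-22 challenge near maximal dose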
Target sequence (Q96LB2 whole entry, looked up): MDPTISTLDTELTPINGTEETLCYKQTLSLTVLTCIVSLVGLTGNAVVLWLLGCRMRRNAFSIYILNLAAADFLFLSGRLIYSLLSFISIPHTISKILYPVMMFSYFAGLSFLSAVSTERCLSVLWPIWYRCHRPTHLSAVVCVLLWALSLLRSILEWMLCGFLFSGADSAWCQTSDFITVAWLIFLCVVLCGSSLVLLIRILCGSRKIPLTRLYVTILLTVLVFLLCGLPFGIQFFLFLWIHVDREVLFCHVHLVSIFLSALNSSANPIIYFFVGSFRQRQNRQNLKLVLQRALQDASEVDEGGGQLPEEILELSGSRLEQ
MrgX1 PAM: allosterically activates human MrgX1 receptor signaling; Q96LB2; MrgX1-HEK293, Fluo-4 calcium flux, FDSS; stronger effect = higher value; B-score at 10 µM; actives 0.63% (n = 310,000); AID 588675;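 active = plate-corrected calcium response at least 3 library SD above typical, normal starting fluorescence, not activating the receptor alone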;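 note: compound read alongside a low EC10 to EC30 dose of BAM8-22 agonist; peak minus trough fluorescence over baseline measured at the second addition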
MrgX1 ag: agonists of human MrgX1 receptor; MrgX1-HEK293 cells, Fluo-4 calcium fluorescence, agonist mode; stronger effect = higher value; B-score at 10 µM; Q96LB2; actives 0.44% (n = 310,000);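 active = calcium response B-score plate-corrected fluorescence ratio at least 3 library SD, with starting fluorescence B-score inside 5 SD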
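Test system: Stable human MrgX1 HEK293 cell line | Schedule: Overnight plating before 1 h dye loading | Read-out basis: Baseline-normalised fluorescence change ratio, B-scored | Detection: Kinetic calcium dye fluorescence, Fluo-4 NW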
RGS4 inh: inhibitors of human RGS4; HEK293 M3R/RGS4 inducible, Fluo-4 calcium flux; stronger effect = higher value; triggered by carbachol at its EC20; B-score at 10 µM; actives 0.45% (n = 310,000); P49798;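 active = B-score, a plate-corrected calcium signal, over three deviations above library mean, with baseline fluorescence within five deviations of library mean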;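 note: RGS4 expression induced by doxycycline in cells with stable M3 receptor; B-score is computed from the integrated fluorescence ratio over baseline after carbachol; higher B-score means a larger calcium signal and so more RGS4 inhibition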
Target sequence (P49798 whole entry, looked up): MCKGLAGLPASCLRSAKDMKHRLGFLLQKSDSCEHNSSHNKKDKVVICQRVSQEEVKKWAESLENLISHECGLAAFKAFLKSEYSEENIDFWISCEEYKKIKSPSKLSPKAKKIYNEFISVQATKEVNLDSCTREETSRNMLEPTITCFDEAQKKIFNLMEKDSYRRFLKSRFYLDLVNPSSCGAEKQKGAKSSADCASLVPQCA
RGS4 pot: RGS4 potentiation or activation | actives 0.92% (n = 310,000) | B-score at 10 µM | HEK293 M3R/inducible RGS4, carbachol calcium flux Fluo4; stronger effect = lower value;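 active = B-score of the integrated calcium signal more than 4 SD below the library mean, with starting fluorescence not abnormally high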;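 note: negative B-score means reduced calcium response which marks RGS4 activation or potentiation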
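Material: Inducible-RGS4 HEK293 cells carrying M3 receptor; also added: carbachol at ECmax as muscarinic agonist stimulus; incubation: compound preincubation 20 min at room temperature before agonist; signal: Fluo4-AM (2 µM) calcium-flux fluorescence, kinetic read; measure: integrated calcium ratio converted to B score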
MrgX1 antag conf: reconfirmed antagonist of human MrgX1 receptor signaling | shares compounds with MrgX1 antag | MrgX1-HEK293, BAM8-22 calcium flux, Fluo-4; stronger effect = lower value | remaining BAM8-22 calcium response % of control (stronger effect = lower value), % at 10 µM | actives 19% (n = 2,300);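 active = remaining agonist calcium response no higher than 100% minus 3 SD of agonist-only control wells, with starting fluorescence near control levels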;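 note: agonist BAM8-22 given at a near maximal EC90 to ECmax level; peak minus minimum fluorescence divided by baseline after agonist addition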
HEK293 Ca flux: counter-screen for MrgX1 antagonists: effect in parental HEK293 cells. shares compounds with MrgX1 antag. Fluo-4 calcium fluorescence, FDSS. fluorescence ratio F(max-min)/F0 at 10 µM. actives 2% (n = 4,000);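 active = duplicate-averaged calcium fluorescence ratio at least three times the standard deviation of buffer wells, a nonspecific response in parental cells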
HEK293 Ca counter: counter-screen for MrgX1 allosteric activators: effect in parental HEK293 cells. actives 0.4% (n = 4,000). AID 624114. shares compounds with MrgX1 antag. fluorescence ratio F(max-min)/F0 at 10 µM. parental HEK293 calcium flux, Fluo-4 fluorescence ratio; stronger effect = higher value;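 active = calcium fluorescence ratio, averaged over duplicates, at least 3 SD of the buffer-well ratio, meaning a nonspecific response in receptor-free cells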;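 note: untransfected parental HEK293 lacking MrgX1 used as counterscreen for MrgX1 allosteric activators; fluorescence change taken during the second addition on a kinetic imager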
HEK293 Ca cntr2: MrgX1 activator counter-screen hit in parental HEK293 cells; shares compounds with MrgX1 antag; Fluo-4 calcium fluorescence (FDSS); stronger effect = higher value; fluorescence ratio F(max-min)/F0 at 10 µM; actives 8.7% (n = 4,000); AID 624115;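 active = calcium fluorescence ratio at least three times the spread of buffer wells, meaning a non-specific response in parental cells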
An asterisk follows results filed as active; i = inactive; / = not tested or not shown. Hits are enriched below; roughly 3.5% of the tested compounds scored in any of these assays.

SMILES | MrgX1 antag | MrgX1 PAM | MrgX1 ag | RGS4 inh | RGS4 pot | MrgX1 antag conf | HEK293 Ca flux | HEK293 Ca counter | HEK293 Ca cntr2
Nc1nc2n(n1)C(c1ccco1)CC(c1ccc(Cl)cc1)N2 (stereo unspecified) | -6.33* | i | i | i | i | i | i | i | i
C=CCSc1nc2c(c(C3CC=CCC3)c1C#N)CCC2 (stereo unspecified) | i | i | i | i | i | / | / | / | /
O=C(NCCC1CCCCN1S(=O)(=O)c1ccc(F)cc1)C(=O)NCC1CCCO1 (stereo unspecified) | -5.99* | i | i | i | i | i | i | i | i
CCC(C)C(=O)Nc1nc(C)c(-c2csc(Nc3cc(OC)ccc3OC)n2)s1 (stereo unspecified) | -5.95* | i | i | i | i | i | i | i | i
Cc1ccc(S(=O)(=O)NCC2CCC(C(=O)NCc3cccnc3)CC2)cc1 (stereo unspecified) | i | i | i | i | i | / | / | / | /
Cc1nc2c(ccc3nc(NC(=O)c4ccc5c(c4)OCCO5)sc32)s1 | -10.3* | i | i | i | i | 79.1%* | i | i | i
O=C(NCc1ccc2c(c1)OCO2)c1ccc(S(=O)(=O)N2CCCCC2)cc1 | i | i | i | i | i | / | / | / | /
Cc1ccccc1OCC(=O)NS(=O)(=O)c1ccc(Cl)cc1 | -9.16* | i | i | i | i | 83.2%* | i | i | i
O=C(COC(=O)c1nc(Cl)ccc1Cl)NNC(=O)c1cccs1 | i | i | i | i | i | / | / | / | /
NC(=O)CC(NC(=O)c1cccc(Br)c1)c1ccc(NC2CCN(Cc3ccccc3)CC2)c([N+](=O)[O-])c1 (stereo unspecified) | i | i | i | i | i | / | / | / | /
S=c1[nH]nc(COc2ccccc2)n1Cc1ccccc1 | i | i | i | i | i | / | / | / | /
O=C(NCc1ccc2c(c1)OCO2)C(=O)Nc1cc2c3c(c1)CC(=O)N3CCC2 | i | i | i | i | i | / | / | / | /
COc1ccc(N(CC(=O)NCC(C)C)S(=O)(=O)c2ccccc2)cc1 | i | i | i | i | i | / | / | / | /
O=S1(=O)CCC(n2nccc2-c2ccccc2)C1 (stereo unspecified) | i | i | i | i | i | / | / | / | /
CC(C)CCn1c(N2CCCC2)nc2c1c(=O)n(C)c(=O)n2C | i | i | i | i | i | / | / | / | /
O=C(N/N=C/c1c(O)ccc2ccccc12)c1ccc(CO)nc1 | i | i | i | i | i | / | / | / | /
Cc1cccc(NC(=O)CCS(=O)(=O)c2ccc(Cl)cc2)c1 | i | i | i | i | i | / | / | / | /
O=C1NC(O)(c2ccccc2)Oc2ccccc21 (stereo unspecified) | i | i | i | i | i | / | / | / | /
CCOC(=O)c1c(NC(=O)OC)sc(C(=O)N(CC)CC)c1C | -4.71* | i | i | i | i | i | i | i | i
CS(=O)(=O)Nc1nc2ccccc2[nH]1 | i | i | i | i | i | / | / | / | /
CC1CC2(NC(=O)NC2=O)C(C)CN1C (stereo unspecified) | i | i | i | i | i | / | / | / | /
CNC(=O)CSc1nnc(-c2cccnc2)n1-c1ccc(C)cc1 | -5.64* | i | i | i | i | i | i | i | i
CCO[C@@H]1OC(C(=O)Nc2ccccc2)=C[C@H](c2ccc(Br)cc2)[C@H]1CCCO | -10.1* | i | i | i | i | i | i | i | i
O=C1N/C(=N\S(=O)(=O)Cc2ccccc2)S/C1=C/c1cccc([N+](=O)[O-])c1 | i | i | i | i | i | / | / | / | /
Cc1cc(=O)[nH]c(SCc2nnnn2-c2ccc(Cl)cc2)n1 | i | i | i | i | i | / | / | / | /
SMILES | MrgX1 antag | MrgX1 PAM | MrgX1 ag | RGS4 inh | RGS4 pot | MrgX1 antag conf | HEK293 Ca flux | HEK293 Ca counter | HEK293 Ca cntr2
O=C(Nc1cccc(Br)c1)c1ccc(Cl)c(S(=O)(=O)N2CCOCC2)c1 | -4.69* | i | i | i | i | 79.6%* | i | i | i
CCOC(=O)C1=C(C)NC(=S)NC1c1ccc(-c2ccc(Cl)cc2)o1 (stereo unspecified) | -4.83* | i | i | i | i | i | i | i | i
O=C(c1cc(COc2cccc3cnccc23)on1)N1CCC(c2ccccc2Cl)C1 (stereo unspecified) | -4.56* | i | i | i | i | i | i | i | i
Cc1nc2ccc(NC(=O)COc3ccccc3F)cc2s1 | -5.82* | i | i | i | i | 80.4%* | i | i | i
COc1ccc(-c2cc(C3CC3)nc(SCC(=O)c3cccs3)c2C#N)cc1 | i | i | i | i | i | / | / | / | /
Cc1cccc2cc3c(N)c(C(=O)N4CCOCC4)sc3nc12 | -5.14* | i | i | i | i | i | i | i | 48.3*
Cc1ccc(S(=O)(=O)Nc2ccc3c(c2)OCCO3)c(C)c1NS(C)(=O)=O | i | i | i | i | i | / | / | / | /
CCCOc1ccc(/C=C2/C(=O)ON=C2C)cc1Cl | i | i | i | i | i | / | / | / | /
O=C(Nc1ccc(CN2CCOCC2)cc1)c1cc2ccccn2n1 | -4.86* | i | i | i | i | i | i | i | i
O=C(c1cc(COc2c(F)cccc2F)on1)N1CCC(c2ccccc2Cl)C1 (stereo unspecified) | i | i | i | i | i | / | / | / | /
COc1cccc(-n2nnc3c(=O)n(CC(=O)N4CCC(Cc5ccccc5)CC4)cnc32)c1 | -7.53* | i | i | i | i | i | i | i | i
COc1ccc(NC(=O)CSc2ccccc2)c(OC)c1 | -9.12* | i | i | i | i | i | i | i | i
CC(SCc1ccccc1)C(=O)Nc1ccccc1 (stereo unspecified) | i | i | i | i | i | / | / | / | /
CCN(CC)c1ccc(NC(=O)CCS(=O)(=O)c2ccc(Br)cc2)c(C)c1 | i | i | i | i | i | / | / | / | /
O=C(c1cn(CC(=O)N2CCCCC2)c2ccccc12)C1CC1 | -4.97* | i | i | i | i | i | i | i | i
O=C(NCCCO)/C(=C\c1ccco1)NC(=O)c1ccco1 | i | i | i | i | i | / | / | / | /
CC(C)C(=O)Nc1cc(C(F)(F)F)ccc1N1CCOCC1 | -5.03* | i | i | i | i | 75.6%* | i | i | i
